Reference: ChEMBL document CHEMBL1149381, “New arylthioindoles: potent inhibitors of tubulin polymerization. 2. Structure-activity relationships and molecular modeling studies” (J Med Chem, 2006)
The source made the active and inactive calls. The rule behind the calls is not given here.

Key:
Tubulin = test: Inhibition of tubulin polymerization; format: functional, Homo sapiens
How it was run: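 Tubulin 10 µM in 0.8 M monosodium glutamate (pH 6.6), preincubated 15 min at 30 °C with varying drug, chilled on ice, then GTP added to 0.4 mM. Turbidity followed at 350 nm for 20 min at 30 °C. Extent of assembly measured and IC50 derived.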

MCF7 = test: Inhibition of growth of MCF7 cells; format: functional, cell-based; details: Homo sapiens
Tubulin (Homo sapiens) = Tubulin (Homo sapiens) (UniProt P68371+Q9H4B7+P0DPH7+P68366+Q13509+Q71U36+P04350+Q3ZCM7+P07437+P68363+Q9BQE3+Q6PEY2+Q13885+Q9BVA1+Q9BUF5); test: Displacement of [3H]colchicine from tubulin; format: protein-complex assay; details: concentration not given here
How it was run: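 [3H]Colchicine 5.0 µM with 1.0 µM tubulin and 5.0 µM inhibitor, incubated 10 min at 37 °C. Result given as % inhibition of colchicine binding.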

SCLC = test: Inhibition of growth of SCLC cells; format: functional, cell-based; details: Homo sapiens
[1] = target: Heat shock protein HSP 90-alpha (Homo sapiens) (UniProt P07900); test: Binding affinity to Hsp90-alpha by fluorescent polarization assay
How it was run: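 Fluorescence polarization competition with recombinant Hsp90α (30 nM) and GM-BODIPY (fluorescent geldanamycin, 5 nM) in 20 mM K-HEPES pH 7.3, 50 mM KCl, 5 mM MgCl2, 20 mM Na2MoO4, 0.01% NP40, 0.1 mg/mL bovine gamma globulin, 2 mM DTT. Shaken 24 h at 4 °C, mP read. EC50 = competitor concentration displacing 50% of probe.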

Compound | IC50 (Tubulin) [nM] | IC50 (MCF7) [nM] | inhibition (Tubulin (Homo sapiens)) [%] | IC50 (SCLC) [nM] | Activity [1]
COC(=O)c1[nH]c2ccc(Cl)cc2c1S(=O)(=O)c1ccccc1OC | > 40000 | > 2500 |  |  | 
O=C(OCc1ccccc1)c1[nH]c2ccccc2c1Sc1ccccc1 | > 40000 | > 2500 |  |  | 
CCOC(=O)c1[nH]c2ccc(OC)cc2c1Sc1cc(OC)c(OC)c(OC)c1 | 2400 | 46 | 71 |  | 
CCOC(=O)c1[nH]c2ccccc2c1Sc1ccccc1OC | 12000 | > 2500 |  |  | 
CCOC(=O)c1[nH]c2ccccc2c1Sc1ccc(OC)cc1 | > 40000 | > 2500 |  | > 10000 | 
CC(C)(C)OC(=O)c1[nH]c2ccccc2c1Sc1ccccc1 | > 40000 | > 2500 |  |  | 
CC(C)OC(=O)c1[nH]c2ccccc2c1Sc1ccccc1 | 18000 | > 2500 |  |  | 
COC(=O)c1[nH]c2cccc(OC)c2c1Sc1ccccc1 | > 40000 | > 2500 |  |  | 
COC(=O)c1[nH]c2ccc(Cl)cc2c1Sc1cccc(OC)c1 | 1800 | 330 | 53 | 3200 | 
CCOC(=O)c1[nH]c2cc(OC)c(OC)cc2c1Sc1cc(OC)c(OC)c(OC)c1 | 22000 | 1000 |  |  | 
COC(=O)c1[nH]c2ccc(Cl)cc2c1Sc1cc(OC)c(OC)c(OC)c1 |  |  | 57 |  | inactive
CCCOC(=O)c1[nH]c2ccccc2c1Sc1ccccc1 | > 40000 | > 2500 |  |  | 
COC(=O)c1[nH]c2ccc(Cl)cc2c1Sc1cc(OC)cc(OC)c1 | 2200 | 34 | 82 | 18 | 
COC(=O)c1[nH]c2cc(OC)c(OC)cc2c1Sc1cc(OC)c(OC)c(OC)c1 | > 40000 | 1600 |  |  | 
CC(C)CCOC(=O)c1[nH]c2ccccc2c1Sc1ccccc1 | > 40000 | > 2500 |  |  | 
CCOC(=O)c1[nH]c2ccc(OC)cc2c1Sc1ccc(OC)cc1 | > 40000 | > 2500 |  | > 10000 | 

Compound | IC50 (Tubulin) [nM] | IC50 (MCF7) [nM] | inhibition (Tubulin (Homo sapiens)) [%] | IC50 (SCLC) [nM] | Activity [1]
CCOC(=O)c1[nH]c2ccc(Cl)cc2c1Sc1cc(OC)c(OC)c(OC)c1 | 2200 | 110 | 53 | 93 | 
COC(=O)c1[nH]c2ccc([N+](=O)[O-])cc2c1Sc1cc(OC)c(OC)c(OC)c1 | 4500 | 120 | 32 |  | 
CCOC(=O)c1[nH]c2cc(OC)c(OC)cc2c1Sc1ccccc1 | 14000 | > 2500 |  |  | 
CCOC(=O)c1[nH]c2ccccc2c1Sc1cc(OC)c(OC)c(OC)c1 |  |  | 51 |  | 
CCCCOC(=O)c1[nH]c2ccccc2c1Sc1ccccc1 | > 40000 | > 2500 |  |  | 
CCOC(=O)c1[nH]c2ccc(OC)cc2c1Sc1ccccc1OC | 16000 | 350 |  | 2200 | 
COC(=O)c1[nH]c2ccc(OC)cc2c1S(=O)(=O)c1ccccc1 | > 40000 | > 2500 |  |  | 
COC(=O)c1[nH]c2ccc(Cl)cc2c1Sc1ccccc1OC | 4200 | 1300 | 34 | 7000 | 
COC(=O)c1[nH]c2ccc(Cl)cc2c1S(=O)(=O)c1cccc(OC)c1 | 31000 | > 2500 |  | > 10000 | 
CCOC(=O)c1[nH]c2ccc(OC)cc2c1Sc1cccc(OC)c1 | 3100 | 280 | 39 | 584 | 
CCC(C)OC(=O)c1[nH]c2ccccc2c1Sc1ccccc1 (centres undefined) | > 40000 | > 2500 |  |  | 
CCOC(=O)c1[nH]c2ccccc2c1Sc1cccc(OC)c1 | 2900 | 150 | 48 | 585 | 
COC(=O)c1[nH]c2ccc(Cl)cc2c1S(=O)(=O)c1ccc(OC)cc1 | > 40000 | > 2500 |  |  | 
CCOC(=O)c1[nH]c2cc(OC)c(OC)cc2c1S(=O)(=O)c1ccccc1 | > 40000 | > 2500 |  |  | 
COC(=O)c1[nH]c2cc(OC)ccc2c1Sc1ccccc1 | > 40000 | > 2500 |  |  | 
